From ChEMBL document CHEMBL1938269, “Synthesis and biological evaluation of 7-O-modified oroxylin A derivatives” (Bioorg Med Chem Lett, 2012) come the findings set out here.

Active and inactive are the calls of the source. The calls are words filed in the database; no cut-off is given here.

As usually defined, the IC50 is the midpoint of a concentration-inhibition curve.

Assay [1] concerns HCT-116. Nature of the assay: Antiproliferative activity against human HCT116 cells after 48 hrs by MTT assay. The assay is classed as functional, cell-based. The following applies: HCT-116, 48 h.
The subject of assay [2] is HepG2. Nature of the assay: Antiproliferative activity against human HepG2 cells after 48 hrs by MTT assay. The assay is classed as functional, cell-based. As to conditions: HepG2, 48 h. In general terms: Tetrazolium dyes change colour on reduction, which living cells bring about.
Assay [3] can be described thus: Antiproliferative activity against human BCG823 cells after 48 hrs by MTT assay. The assay is classed as functional, cell-based. As to conditions: BCG823, 48 h.
In assay [4] the test system is HepG2. As to the kind of experiment: Ratio of oroxylin A IC50 to compound IC50 for human HepG2 cells. The assay is classed as functional.
The nature of assay [5]: Ratio of oroxylin A IC50 to compound IC50 for human BCG823 cells. The assay is classed as functional.
The test system of assay [6] is HCT-116. Nature of the assay: Ratio of oroxylin A IC50 to compound IC50 for human HCT116 cells. The assay is classed as functional.
Assay [7] has as its system HepG2. Nature of the assay: Induction of apoptosis in human HepG2 cells assessed as non-viable necrotic cells at 1 uM after 72 hrs by annexin-V FITC and PI staining based flow cytometry (reference value: 2.7 +/- 0.1%). The assay is classed as functional.
Assay [8] deals with HepG2. Nature of the assay: Induction of apoptosis in human HepG2 cells assessed as early apoptotic cells at 4 uM after 72 hrs by annexin-V FITC and PI staining based flow cytometry (reference value: 1.4 +/- 0.1%). The assay is classed as functional. For orientation: In flow cytometry, cells or beads pass a laser one at a time.
Assay [9] relates to HepG2. Nature of the assay: Induction of apoptosis in human HepG2 cells assessed as non-viable necrotic cells at 2 uM after 72 hrs by annexin-V FITC and PI staining based flow cytometry (reference value: 2.7 +/- 0.1%). The assay is classed as functional.
Assay [10] concerns HepG2. Nature of the assay: Induction of apoptosis in human HepG2 cells assessed as early apoptotic cells at 2 uM after 72 hrs by annexin-V FITC and PI staining based flow cytometry (reference value: 1.4 +/- 0.1%). The assay is classed as functional.
Assay [11] deals with HepG2. Nature of the assay: Induction of apoptosis in human HepG2 cells assessed as late apoptotic cells at 2 uM after 72 hrs by annexin-V FITC and PI staining based flow cytometry (reference value: 1.4 +/- 0.0%). The assay is classed as functional.
Assay [12] has as its system HepG2. Nature of the assay: Induction of apoptosis in human HepG2 cells assessed as late apoptotic cells at 4 uM after 72 hrs by annexin-V FITC and PI staining based flow cytometry (reference value: 1.4 +/- 0.0%). The assay is classed as functional.
Assay [13] has as its system HepG2. As to the kind of experiment: Induction of apoptosis in human HepG2 cells assessed as non-viable necrotic cells at 4 uM after 72 hrs by annexin-V FITC and PI staining based flow cytometry (reference value: 2.7 +/- 0.1%). The assay is classed as functional.
Assay [14] deals with HepG2. As to the kind of experiment: Induction of apoptosis in human HepG2 cells assessed as chromatin congregation and karyopyknosis at 1 to 4 uM after 72 hrs by DAPI staining-based fluorescent microscopy. The assay is classed as functional, cell-based. Summed up:
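HepG2 cells exposed for 72 h, with untreated cells as control. Nuclei were stained with DAPI and viewed by fluorescence microscopy at 400×. Apoptotic cells were scored by chromatin congregation and karyopyknosis, seen as bright nuclear fluorescence. Arrows mark apoptotic cells.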

Assay [15] relates to HepG2. Nature of the assay: Induction of apoptosis in human HepG2 cells assessed as viable cells at 1 uM after 72 hrs by annexin-V FITC and PI staining based flow cytometry (reference value: 94.5 +/- 0.6%). The assay is classed as functional. The following applies: HepG2, 72 h, read-out: Activity.
Assay [16] concerns HepG2. Nature of the assay: Induction of apoptosis in human HepG2 cells assessed as early apoptotic cells at 1 uM after 72 hrs by annexin-V FITC and PI staining based flow cytometry (reference value: 1.4 +/- 0.1%). The assay is classed as functional.
For assay [17], the system named is HepG2. As to the kind of experiment: Induction of apoptosis in human HepG2 cells assessed as viable cells at 2 uM after 72 hrs by annexin-V FITC and PI staining based flow cytometry (reference value: 94.5 +/- 0.6%). As to conditions: HepG2, 72 h, read-out: Activity. The assay is classed as functional.
Assay [18] relates to HepG2. Nature of the assay: Induction of apoptosis in human HepG2 cells assessed as viable cells at 4 uM after 72 hrs by annexin-V FITC and PI staining based flow cytometry (reference value: 94.5 +/- 0.6%). The following applies: HepG2, 72 h, read-out: Activity. The assay is classed as functional.
Assay [19] deals with HepG2. Nature of the assay: Induction of apoptosis in human HepG2 cells assessed as late apoptotic cells at 1 uM after 72 hrs by annexin-V FITC and PI staining based flow cytometry (reference value: 1.4 +/- 0.0%). The assay is classed as functional.

On to `COc1c(OCCCCN2CCOCC2)cc2oc(-c3ccccc3)cc(=O)c2c1O`, for which the IC50 stood at 32.4 µM in the assay with HCT-116 [1], 50.6 µM with HepG2 [2] and 26.8 µM in assay [3].
In the same order, the values of `CCN(CC)CCOc1cc2oc(-c3ccccc3)cc(=O)c2c(O)c1OC` are 39.6 µM, 12 µM and 13 µM.
On the same counts, the results for `COc1c(OCCCN2CCCCC2)cc2oc(-c3ccccc3)cc(=O)c2c1O` are 22.1 µM, 6.8 µM and 9.7 µM.
As to `CCN(CC)CCCOc1cc2oc(-c3ccccc3)cc(=O)c2c(O)c1OC`, the figures for the concentration for half-maximal inhibition (IC50) (in the assay on HCT-116 [1]; in the assay on HepG2 [2]; in assay [3]) were 23.4 µM, 18 µM and 3.5 µM, respectively.
Turning to `COc1c(OCCCN2CCN(C)CC2)cc2oc(-c3ccccc3)cc(=O)c2c1O`, the concentration for half-maximal inhibition (IC50) turned out to be 42.5 µM in the assay with HCT-116 [1], 30.4 µM in the assay on HepG2 [2] and 42.3 µM in assay [3].
As to `COc1c(OCCN2CCOCC2)cc2oc(-c3ccccc3)cc(=O)c2c1O`, the IC50 with HCT-116 [1] is 56.3 µM; with HepG2 [2], 67.6 µM; in assay [3], 38.2 µM.
In the case of `COc1c(OCCCCN2CCCC2)cc2oc(-c3ccccc3)cc(=O)c2c1O`, the half-inhibitory concentration (IC50) was 1.4 µM with HCT-116 [1], 4.7 µM with HepG2 [2] and 9.5 µM in assay [3]. The “Ratio IC50” value (with HepG2 [4]; in assay [5]; in the assay on HCT-116 [6]) was 5 in each case.
As to `COc1c(OCCN2CCN(C)CC2)cc2oc(-c3ccccc3)cc(=O)c2c1O`, the IC50 is 54.9 µM in the assay on HCT-116 [1], 15.4 µM in the assay on HepG2 [2] and 20.5 µM in [3].
With `COc1c(OCCCN2CCOCC2)cc2oc(-c3ccccc3)cc(=O)c2c1O`, the values for the concentration for half-maximal inhibition (IC50) (with HCT-116 [1]; in the assay on HepG2 [2]; in [3]) were 52.4 µM, 74.8 µM and 41.6 µM, respectively.
As for `COc1c(OCCN2CCCCC2)cc2oc(-c3ccccc3)cc(=O)c2c1O`, the 50% inhibitory concentration (IC50) was found to be 21.1 µM in the assay on HCT-116 [1], 17.1 µM in the assay on HepG2 [2] and 26.9 µM in [3].
Regarding `COc1c(OCCCCN2CCN(C)CC2)cc2oc(-c3ccccc3)cc(=O)c2c1O`, the IC50 in the assay with HCT-116 [1] worked out at 12.5 µM; in the assay with HepG2 [2], 27.2 µM; in [3] it was 35.8 µM.
Consider `COc1c(OCCCCN2CCCCC2)cc2oc(-c3ccccc3)cc(=O)c2c1O`, for which the Activity turned out to be 5.8% in the assay with HepG2 [7]; 14% in the assay on HepG2 [8]; 2.7% in the assay on HepG2 [9]; 6.5% in the assay on HepG2 [10]; 3.5% in the assay on HepG2 [11]; 17.9% with HepG2 [12]. Besides, the Activity in the assay on HepG2 [13] was determined as 37.5%; in the assay on HepG2 [16], 3.4%; in the assay on HepG2 [19] it was 1.9%. The 50% inhibitory concentration (IC50) with HCT-116 [1] came out at 3 µM; in the assay on HepG2 [2] it was 2.4 µM; in assay [3], 6.6 µM. In addition, the “Ratio IC50” value (in the assay with HepG2 [4]; in [5]; in the assay with HCT-116 [6]) was 5 each time. In the assay on HepG2 [14], the outcome was Active. In the assay with HepG2 [15], the viability at 1 µM came to 88.9%. The viability at 2 µM with HepG2 [17] stood at 87.2%. In the assay on HepG2 [18], the viability at 4 µM came to 30.6%.
For the compound `COc1c(OCCCN2CCCC2)cc2oc(-c3ccccc3)cc(=O)c2c1O`, the IC50 with HCT-116 [1] amounted to 26.6 µM; in the assay with HepG2 [2] it was 20.5 µM; in [3] it was 12 µM.
In the same order, the values of `COc1c(O)cc2oc(-c3ccccc3)cc(=O)c2c1O` [OROXYLIN A] are 33.9 µM, 22.7 µM and 25.5 µM.
`COc1c(OCCN2CCCC2)cc2oc(-c3ccccc3)cc(=O)c2c1O`: the IC50 amounted to 23.4 µM with HCT-116 [1], 9.7 µM in the assay with HepG2 [2] and 22.7 µM in [3].
With `CCN(CC)CCCCOc1cc2oc(-c3ccccc3)cc(=O)c2c(O)c1OC`, the IC50 in the assay on HCT-116 [1] was 5.1 µM; with HepG2 [2], 6.6 µM; in [3] it was 6.3 µM. Further, the “Ratio IC50” value (in the assay with HepG2 [4]; in [5]; in the assay on HCT-116 [6]) was 5 each time.
